As usually defined, the solubility is the concentration that dissolves in the medium under given conditions. Low values mean a poorly soluble substance, high ones a readily soluble substance.

SMILES strings stand for the structures. ≈ marks a conversion by molar mass, not a printed value. Some results are limits rather than exact numbers.

The test system of data set [1] is L1210. Briefly: Compound was evaluated for inhibition dose required to inhibit the growth of L1210 cells in culture. Type of data set: functional. The conditions noted are these: Mus musculus, read-out: ID50 (the source's name).
Data set [2] addresses Thymidylate synthase (Mus musculus, UniProt P07607). Briefly: Inhibitory concentration of compound to inhibit Thymidylate synthase (TS) in L1210 cells at conc. of 200 uM. It is filed as cell-based. A digest of the protocol: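 Partially purified thymidylate synthase from L1210 leukemia cells; the enzyme assay used (±)-5,10-methylenetetrahydrofolate (5,10-CH2-FH4) cofactor at 200 μM.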

The nature of data set [3]: Solubility at pH 5. It is filed as physicochemical. The conditions noted are these: buffer. In outline: (§1)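 Run at 18 °C in 0.01 M potassium phosphate buffer. A saturated suspension was brought to pH 7.4 with 5 M KOH, held overnight, filtered through 0.22 µm, readjusted and refiltered. For pH 5.0, part of the filtrate was acidified with phosphoric acid and refiltered, then diluted with pH 5.0 buffer if opalescent. Samples were diluted in 0.1 M NaOH and concentration read by UV absorbance at 301.5 nm.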

Data set [4] in a line: Solubility at pH 7.4. Type of data set: physicochemical. The conditions noted are these: buffer. A digest of the protocol:
as §1

Sequence of Thymidylate synthase (P07607 whole entry): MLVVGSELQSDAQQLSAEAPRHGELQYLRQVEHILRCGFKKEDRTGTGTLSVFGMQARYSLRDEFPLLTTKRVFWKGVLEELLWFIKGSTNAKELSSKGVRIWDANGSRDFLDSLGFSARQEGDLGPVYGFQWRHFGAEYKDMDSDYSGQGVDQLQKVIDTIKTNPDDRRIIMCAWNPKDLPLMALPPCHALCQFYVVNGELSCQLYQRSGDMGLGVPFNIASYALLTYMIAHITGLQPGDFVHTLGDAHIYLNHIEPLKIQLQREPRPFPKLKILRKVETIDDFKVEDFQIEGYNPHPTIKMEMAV

Take `C=CCN(Cc1ccc2nc(N)nc(O)c2c1)c1ccc(C(=O)NC(CCC(=O)O)C(=O)O)cc1` (stereo not drawn): the IC50 was determined as 6 µM in data set [1] and 0.28 µM in data set [2]. Take `CCN(Cc1ccc2ncnc(O)c2c1)c1ccc(C(=O)NC(CCC(=O)O)C(=O)O)cc1` (stereo not drawn): the IC50 in data set [1] worked out at 2.7 µM. Consider `C#CCN(Cc1ccc2ncnc(O)c2c1)c1ccc(C(=O)NC(CCC(=O)O)C(=O)O)cc1` (stereo not drawn), for which the solubility was 0.043 mg/mL (≈ 93 µM) in data set [3] and > 107 mg/mL in data set [4]. Also, the IC50 in data set [1] is 0.4 µM. In the case of `CCN(Cc1ccc2nc(N)nc(O)c2c1)c1ccc(C(=O)NC(CCC(=O)O)C(=O)O)cc1` (stereo not drawn), the IC50 in data set [1] worked out at 9 µM. In the case of `CN(Cc1ccc2nc(N)nc(O)c2c1)c1ccc(C(=O)NC(CCC(=O)O)C(=O)O)cc1` (stereo not drawn), the IC50 turned out to be 4.5 µM in data set [1] and 0.36 µM in data set [2].

As for `CN(Cc1ccc2ncnc(O)c2c1)c1ccc(C(=O)NC(CCC(=O)O)C(=O)O)cc1` (stereo not drawn), the IC50 in data set [1] is 0.9 µM; in data set [2] it was 1.06 µM.

`C#CCN(Cc1ccc2[nH]c(N)nc(=O)c2c1)c1ccc(C(=O)NC(CCC(=O)O)C(=O)O)cc1` (stereo not drawn): the solubility is 0.0086 mg/mL (≈ 18 µM) in data set [3] and 0.312 mg/mL (≈ 653 µM) in data set [4]. Also, in data set [1], the IC50 is 3.4 µM. As for `C=CCN(Cc1ccc2ncnc(O)c2c1)c1ccc(C(=O)NC(CCC(=O)O)C(=O)O)cc1` (stereo not drawn), the IC50 in data set [1] came out at 2.5 µM; in data set [2], 1.12 µM.

Take `O=C(O)CCC(NC(=O)c1ccc(NCc2ccc3ncnc(O)c3c2)cc1)C(=O)O` (stereo not drawn): the IC50 in data set [1] came to 0.4 µM.

Regarding `Nc1nc(O)c2cc(CNc3ccc(C(=O)NC(CCC(=O)O)C(=O)O)cc3)ccc2n1` (stereo not drawn) [DIDEAZAFOLATE], in data set [1], the IC50 came out at 2.7 µM.

These data come from ChEMBL document CHEMBL1124447, “Quinazoline antifolates inhibiting thymidylate synthase: 2-desamino derivatives with enhanced solubility and potency” (J Med Chem, 1989).
